B1: tRNA (parent)
chain: GUUCCGUUGGCGUAAUGGUAACGCGUCUCCCUCCUAAGGAGAAGACUGCGGGUUCGAGUCCCGUACGGAACG

This sample holds only a part of the variants without activity.

In the data set the parent is B1. Kind of data set: yeast fitness relative to wild type (ratio to wild type); higher = fitter; tRNA-Arg(CCU), competitive growth, 37 C, YPD. The procedure, abridged:
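Amplicons of the tRNA-Arg(CCU) gene were sequenced, 100-nucleotide paired-end, from the start population and from each end population of a pooled yeast competition. The competition, in six parallel replicates, lasted 24 hours in YPD at 37°C. Fitness relative to wild type was calculated from changes in genotype frequencies. Genotypes had to have ≥ 100 starting reads, and estimates < 0.5 were set to 0.5.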
Regarding GUUCAGCUGGCGUAAUGGUAAGGUGUCUCCCUCCUACGGAGAAGACUGCGCGUUUGAGGCCCGUACGGAACG, the yeast fitness is at most 0.5.
Next, GUUCAGUUGGCGUAACGGUAACGCGUCUCCCUCCUAAGGAGAAGACUGCGGGUUCGAGGCCCGUAUGGAACG: 0.533; GUUCAGUCGGCGUAAUGGUAACGCGUCUCCCUCCUAAAGAGAAGACUGCGGGUUCGAGUCCGGUACGGAACG: 0.643.
In the case of GUUCAGUUGGCGAAAUGGUAACGCGUCUCCCUCCUAAGGAGAAGCCUGCGGGUUCGAGUCCCGUACGGCACG, the yeast fitness came to 0.542.
Turning to GUUCAGUUGGCGUAAUGGUAACGCGUCUCCCUCCUAAGGAGAAGACUCCGCGAUCGAGUCCCGUAAGGAACG, the yeast fitness was 0.559.
As for GUUCAGUUGGCGUAAAAGUAACGCGUCUCCCUCCUAAGGAGCAGACUGCGGGUUCGAGUCCCGUACGGAACG, the yeast fitness was at most 0.5.
Next, GUUCAGUUGGCGUAAUGGUAACGCGUCUCCCUCCUAAGGAGAAGACUGCGGGUUCGAGUCCCAUAUGGAACG: 0.651.
As to GUUCAGUUGGCGGAAUGGUAACGCGUCUCCCUCGUAAGGAGAAGUCUGCGGGUUCGAGUCCCGUACGGAACG, the yeast fitness was found to be 0.619.
Next, GUUCAGUCGGAGUAGUGGUAACGCGUUUCCCUCCUAAGGAGUAGACUGCGGGUUCGAGUCAUGUACGGAACG: 0.502.
Next, GUUCAGUUGGCGUAACGGUACCGCGUCUCCCUUCUAAGGGGAAGACUGCGGGUUCGAGUCCCCUACGGAACG: at most 0.5; GUUCAGUUGGCGUAAAGGUAACGCGUCUCCCUCCUAAGGAGAAGACUGCGGGUUCGAGUCCUGUACGGAACG: at most 0.5; GUUCAGUUGGCGUAAUGGAAACGCGUCUCCCUCCUAAGGAGAAGACUGCGGGUUCGAGUCCCGUACGGAACG: 0.843.
Next, GUUCAGUUGGCGUAAUGGAAACGCGUCUCCCUCCUAAGGAGAAGACUGCGGGUUCGAGUCCAGUACGGUACG: at most 0.5.
With GUUCAGUCGGCGUAAUGGUAACGCGUCUCCCUCCCAAGGAGAAAACUCCGGGUUGGAGUCCCGUACGGUACG, the yeast fitness is at most 0.5.
In the case of GUUCAGUGGGCGUAAUGGCAACGCGUCUCCCUCCUAUGGAGAAGACUGCGACUUCGAGCCCCGUACGGAACG, the yeast fitness was at most 0.5.
Next, GUUCAGUUGGCGUAAUGGUAACGCGUCUCCCUCCUAAGGAGAACACUACGAGUUCGAGUCCCGUACGGAACG: 0.609.
For GUUCAGUUGGCGUAACGGUAACGCGUCUCCCUCCUAAGGAGUAGACUGCGGGUUCGGGUCCCGUACGGAACG the value was at most 0.5; for GUUCAGUUGGCGUAAUGGAAACGCGUUUCCCUCCUAAGGAGAAGACUGCGGGUUUGAGUCCCGUACGGAACG, at most 0.5.
On to GUUCAGUUGGCGUAAUGGAAACGCGUCUCGCUCCUAAGGAGAAGACUGCGGGUUCGAGUCCCGUACGGAACG, for which the yeast fitness amounted to 0.594.
Next, GUUCAGCUGGCGUAAUGGAAACGCGUCUCCCUCCUAACGAGGAGACUGGGGGUUAGCGUCCCGUACGGAACG: at most 0.5.
GUUCAGUUGGCGUAAUGGUAACGCGUCUCCCUCCUAAGGAGAAGACUGCGGGUUCGAGUCCCGUACAGUACG: the yeast fitness came out at 0.523.
Next, GUUCAGUUGGCGUAAUGGUAACGCGUCUCCCUCCUAAGGAAAAGACUGCGGGUUCGAGUCCCGUACGGAGCG: 0.604; GUUCAGUUGGCGUAAAGGUAACGCGUCUCCCUCCUAAGGAGCAGACUGCGGGUUCGAGUCCCGUACGGAACG: at most 0.5.
Next, GUUCAGUUGGCGUAAUGGUAACGCGUCUCCCUCCUAAGGAGAAGACUGCGGAUUCGAGUCCCAUACGGAACG: at most 0.5; GUUCAGUUGGCGUAAGGGUAACGCGUUUUCCUCCUUAGGAAAAGACUGCGGGUUCGAGUCCCGUACGGAACG: 0.589; GUUCAGUCGGCGUAAUGGUAGCGCGUCUCCCUCCUAAGGAGAAGCCUGCGGGUUCCAGUCCCGUACGGAACG: 0.554.
Next, GUUCAGCUGGCGUAAUGGUAACGCGUCUCCUUCCUAAGGAGAAGACUGCGGGUUCGAGUCCCGUACGGAACG: 0.605; GUUCAGUUGGCGAAAUGGUAACGCGUCUCGCUCCUAAGGAGAAGACUGCGGGUUCGAGUCCCGUACGGCACG: at most 0.5; GUUCAGAUGGCGUAAUGGUAACGCGUCUCCCUCCUAAGGAGAAGACUGCGGAUUCGAGUCCCGUACAGAACG: at most 0.5.
As to GUUCAGCUGGCGUAAUGGUAACGCGUCUCCCUCCUAAGGAGAAGACUGCGGGUUCGAGACCCGUACGGAACG, the yeast fitness is at most 0.5.
Next, GUUCAGUUGGCGCAAUGGCAACGCGUCUCCCUGCUAAGGAGAAGACUGCGGGUUCGAGUCCCGUACGGAACG: at most 0.5.
Next, GUUCAGCUGGCGUAAUGGCAACGCGUCUCCCUCCUAAGGAGAAGACUGCGGGUUCGAGUCCCGUACGGAACG: at most 0.5; GUUCAGUUGGCGUAAUGGUAACGCGUCUCCCUCCUAAGGAGAAGACUGCGGGUUCGAGUCCCCUACGGAACG: 0.761; GUUCAGUUGGCGUAAUGGUAACGCGUCUCCCUCCUAAGGAGAAAACUGCGGGUUCGAGUCCCGUACGGAACG: 0.716.
Take GUUCAGUUGGCGUAAUGGUAACGCGUCUCCCUCCUAAGGAGAACACUGCGGGUUCGAGUCCCGUACGGAACG: the yeast fitness amounted to 0.8.
GUUCAGUUGGCGCAAUGGUAACGCGUCUUCCUCCUAAGGAGAAGACUGCGGGUUCGAGUCCCGUAUGGAACG: the yeast fitness was 0.549.
For GUUCAGUCGGCGUAAUGGUAGCGCGUCUCCCUCCUAAGGAGAAGCCUGCGGGUUCCAGUCCCGUAUGGAACG the value was at most 0.5; for GUUCAGUUGGCGUAAUGGUAACGCGUCUCCCUCCUAAGGAGAAGACUGCGGGUUCGAGUCCCGUACGCAACG, 0.802; for GUUCAGUUGGCGUAAUGGUAACGCGUCUCCCUCCUAAGGAGAAGACUGCGGGUUCGAGUCCCGUACGAAACG, 0.82.
For GUUCAGUUGGCGUAACGGUAACGCGUCUCCCUCCUAAGGAGUAGACUGCGGGUUCGAGUCCCGUACGGAACG the value was 0.672.
Turning to GUUCAGUCGGUGUAAUGAUAACGCGUCUCCAUCCUAUGGAGAAGACUGCGGGUUCGAGUCCCGUACCGAACG, the yeast fitness is at most 0.5.
Next, GUUCAGUUGGCGUAAUGGUAACGCGUCUCCCUCCUAAGGAGAACACUGCGGGUCCGAGUCCCGUACGGAACG: 0.556; GUUCAGUUGGCGCAAUGGUAACGCGUCUCCCUCCUAAGGAGAAGACUGCGGGUUCGAGUCCCGUACGGAACG: 0.926.
Next, GUUCAGUUGGCGUAAAGGUAACGCGUCUCCCUCCUAAGGAGAAGUCUGCGGGUUCGAGUCCCGUACGGAACG: 0.593.
For GUUCAGCUGGCGUAAUGGUAACGCGUCUCCCUCCUAAGGAGAAGACUGCGGGUUCGAGUCCCCUACGGAACG the value was at most 0.5.
Regarding GUUCAGUUGGCGGAAUGGUAACGCGUCUCCCACCUAAGGAGUAGACUGCGGAUACGAGUGCCGUACGGAACG, the yeast fitness worked out at 0.649.
As for GUUCAGUCGGCGCAAUGGUAACGCGUCUCCCUCCUAAGGGGAAGACUGCGGGUUCGAGUCCCGUACGGAACG, the yeast fitness is 0.522.
For GUUCAGUUGGCGUAAUGGUAACGCGUCUCCCUCCUAAGGAGAAGACUGCAGGUUCGAGUCCCGUACGGAACG the value was 0.87.
For GUUCAGUUGGCGCAAUGGUAACGCGUCUUCCUCCUAAGGAGAAGACUGCGGGUUCGAGUCCCGUACGGAACG the value was at most 0.5; for GUUCAGUUGGCGAAAUGGUAACGCGUCUCCCUCCUAAGGAGAAGACUGCGGGUUCGAGACCCGGACGGAACG, at most 0.5; for GUUCAGUUGGCGGAAUGGUAACGGGUCUCCAUCCUAAGGAGAAGACUGCGGGUUCGAGUCCCGUACGGAACG, 0.514.
As for GUUCAGUUGGCGAAAUGGUAACGCGUCUCCCUCCUAAGGAGAAGACUGCGGGUUCGAGUCCCGUACGGACCG, the yeast fitness was at most 0.5.
For GUUCAGUUGGCGGAAUGGUAACGCGUCUCCCUCGUAAGGAGAAGACUGCGGGUUCGAGUCCGGUACGGAACG the value was at most 0.5.
Consider GUUCAGUUGGCGUAAUGGUAACGCGUCUCCCUCCUAAGGAGAAGACUCCGGGUUCGAGUCCUGUACGGAACG, for which the yeast fitness was found to be 0.629.
For GUUCAGUUGGCGUAAUGGUAACGCGUCUCCCUCCUAAGGAGAAGACUGCGGCUUCGAGUCCCGUACUGUACG the value was at most 0.5; for GUUCAGUUGGCGUAAUGGUAACGCGUCUCCCUCCUAAGGAGAAGACUGCGGGUUCGAGUCCCGUACAGAACG, 0.933.
Next, GUUCAGUAGGCGUAAGGGUUACGCGUCUCCCUCCUGAGGAGAAGACUGCGGGUUCGGGUCCCGUACGAAACG: at most 0.5; GUUCAGCUGGCGUAAUGGUAACGCGUCUCCCUCCUAAGGAGAAGACUGCGGGUUCGAGUCCUGUACGGAACG: at most 0.5; GUUCAGUUGGCGUAAUGGAAACGCGUCUCCCUCCUAAGGAGAAGACUGCGGGUUCGUGUCCCGUACGGAACG: 0.561.
Next, GUUCAGUGGGCGUAAUGGUAACGCGUCUCCCUCCUAUGGAGAAGACUGCGACUUCGGGCCCCGUACGGAACG: 0.52.
In the case of GUUCAGUUGGCGUAAUGGUAACGCGUCUCCCUCCUAAGGAGAAGACUGCGGGUUCAAGUCCCGUACGGAACG, the yeast fitness was determined as 1.
For GUUCAGUUGGCGUAAUGGUAACGCGUCUCCCUCCUAAGGAGAAGACUGCGGGUUCCAGUCCCGUACGGAACG the value was 0.666; for GUUCAGUCGGCGUAAUGGUAACGCGUCUCCCUCCUAAGGAGAAGACUGCGGAUUCGACUCCCGUACGGAACG, at most 0.5; for GUUCAGUUGGCGUAAUGGUAACGCGUCUCCCUCCUAAGGAGAAGACUGCGGAUUCGAGUCCCGUACGAAACG, at most 0.5.
Next, GUUCAGUCGGCGUAAUGGUAGCGCGUCUCCCUCCUAAGGAGAAGCCGGCGGGUUCCAGUCCCGUACGGAACG: at most 0.5.
For GUUCAGUUGGCGUAAUGGUAACGCGUCUCCCUCCUAAGGAGAAGACUGCAGGCUCGAGUCCAGUACGGUACG, the yeast fitness was at most 0.5.
For GUUCAGUUGGCGUAACGGUAACGCGUCUCCCUUCUAAGGAGAAGACUGCGGGUUCGAGUCCCCUACGGAACG the value was at most 0.5; for GUUCAGUUGGCGUAAUGGUAACGCGUCUCCCUCCUAAGGAGAAGACUGCGGGUUCGAAUCCCGUACGGAACG, 0.909; for GUUCAGUUGGCGUAAUGGUAACGCGUCUCCCUCCUAAGGAGAAGACUGCGGGUUCGACUCCCGUACGGAACG, 0.867.
Next, GUUCAGUUGGCGUAAUGGUAACGCGUCUCCCUCCUAAGGAGAAGACUACGGGUUCGAGUACCGUACGGAACG: at most 0.5.
For the variant GUUCAGUUGGCGUAAUGGACACGGGUCUCCCUCGUAAGGAGAAGACUGCGGGUUCGAGUCCCGUACGGAACG, the yeast fitness was at most 0.5.
Next, GUUCAGUUGGCGUAAUGGUAACGCGUCUCCCUCCUAAGGAGAAGACUGCGAGUUCGAGUCGCGUACGGAACG: at most 0.5.
For GUUCAGAUGGCGUAAUGGUAACGCGUCUCCCUCCUAAGGAGAAGACUGCGGGUUCGAGUCCCGUACGGAACG the value was 0.636; for GUUCAGCUGGCGUAAUGGUAACGCGUCUCCCUCCUAAGGAGAAGACUGCGGGUUCGAGUCCCGUACGGAACG, 0.655; for GUUCAGCUGGCGUAAUGGUAACGCGUCUCCCUCAUAAGGACAAGACUGCGGGUUCGAGUUCCGUACGGAUCG, at most 0.5.

For the origin of these results see the RNAGym collection of RNA variant scans (doi:10.1126/science.aae0568).
